This note sets out measurements from ChEMBL document CHEMBL4017532, “Multifunctional Hybrid Compounds Derived from 2-(2,5-Dioxopyrrolidin-1-yl)-3-methoxypropanamides with Anticonvulsant and Antinociceptive Properties” (J Med Chem, 2017).

Data set [1] has as its system Mus musculus. Description: Toxicity in Albino Swiss CD-1 mouse assessed as motor coordination impairment at 50 to 150 mg/kg, ip by rotarod test. Type of data set: organism-based. Particulars: in vivo.
The target of the next data set is Cytochrome P450 3A4 (Homo sapiens, UniProt P08684). The data set is described as follows: Inhibition of human CYP3A4 assessed as reduction in luciferin-PPXE conversion to D-luciferin at 12.5 to 25 uM by luminescence assay. Type of data set: ADME. A digest of the protocol:
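P450-Glo luminescence assays used recombinant human CYP3A4 or CYP2D6 with conversion of luciferin-PPXE to D-luciferin. Ketoconazole (CYP3A4) and quinidine (CYP2D6) served as reference inhibitors.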

In data set [2] the test system is Mus musculus. Description: Anticonvulsant activity in ip dosed Albino Swiss CD-1 mouse assessed as protection against maximal electroshock-induced seizures pretreated up to 2 hrs followed by 50 Hz current induction for […] measured at time to peak effect. Particulars: Swiss CD-1, ip. It is filed as functional.
Data set [3] is filed under the species Rattus norvegicus. Description: Displacement of omega[125I]conotoxin from N-type calcium channel in rat cerebral cortex at 100 uM by scintillation spectrophotometry. The gist of the method:
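Run commercially by an outside contract lab, with the compound tested at 100 μM. The read-out was percent inhibition of binding of the radiolabelled ligand, reported as compound binding.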

Data set [4] relates to Mus musculus. Description: Antiallodynic activity in oxaliplatin-induced Albino Swiss CD-1 mouse model of peripheral neuropathy assessed as elevation in pain sensitivity threshold at 50 mg/kg, ip administered 30 mins prior to oxaliplatin challenge relative to control. It is filed as functional. The gist of the method: (§1)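 Male CD-1 mice, 18–25 g, that had developed oxaliplatin-induced tactile allodynia were dosed ip 30 min before testing. Doses were 25, 50 or 100 mg/kg, or 50, 100 or 150 mg/kg for the reference. Vehicle was 1% aqueous Tween 80. Paw-withdrawal force was measured by von Frey filaments. Data are mean ± SEM, analysed by repeated-measures ANOVA with Dunnett's test against oxaliplatin plus vehicle mice.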

Data set [5] is filed under the species Rattus norvegicus. The data set is described as follows: Displacement of (-)-[3H](-)D 888 from L-type calcium channel verapamil binding site in rat cerebral cortex at 100 uM. A digest of the protocol: (§2)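 Radioligand binding was run as a contract service. Percent inhibition of specific labelled-ligand binding was measured at 100 μM test compound, or 200 μM for hERG.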

The test system of data set [6] is Mus musculus. Description: Antiallodynic activity in oxaliplatin-induced Albino Swiss CD-1 mouse model of peripheral neuropathy assessed as elevation in pain sensitivity threshold at […], ip administered 30 mins prior to oxaliplatin challenge relative to control. It is filed as functional.
The test system of data set [7] is Mus musculus. Description: Analgesic activity in Albino Swiss CD-1 mouse assessed as increase in pain response latency administered at 150 mg/kg, ip treated up to 90 mins prior to tet by hot plate assay. It is filed as functional, organism-based. A digest of the protocol: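 Male CD-1 mice, 18–25 g, 6–12 per group, given test agents as 1% aqueous Tween 80 suspension ip. Doses were 50, 100 or 150 mg/kg, with morphine hydrochloride at 4 mg/kg as reference. Mice were placed on the hot plate 15, 30, 45, 60 and 90 min after dosing, and latency to pain reaction was recorded.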

Data set [8] relates to Mus musculus. Description: Antinociceptive activity in Albino Swiss CD-1 mouse assessed as inhibition of capsaicin-induced nociception by measuring time spent licking injected paw at 100 mg/kg, ip administered 30 mins mins prior to capsaicin challenge measured for 5 mins relative to control. Type of data set: functional. Particulars: Swiss CD-1, ip. The gist of the method:
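Mice (male CD-1, 18–25 g) were pretreated ip 30 min before intraplantar capsaicin. Doses were 25, 50 or 100 mg/kg, or 100, 150 or 200 mg/kg for the reference. Vehicle was 1% Tween 80 at 10 mL/kg. Duration of nociceptive response was scored over 5 min after injection. Data are mean ± SEM of 8–10 mice, by one-way ANOVA with Dunnett's test against vehicle.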

Data set [9] concerns Mus musculus. Description: Toxicity in Albino Swiss CD-1 mouse assessed as effect on spontaneous locomotar activity at 25 to 150 mg/kg, ip treated 30 mins prior to test. It is filed as organism-based. The conditions noted are these: in vivo, 0.5 h. The gist of the method:
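Male CD-1 mice were dosed ip at 25, 50, 100 or 150 mg/kg 30 min before testing and then placed singly in activity cages. Light-beam crossings were counted over 30 min in 10 min intervals.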

The species named for data set [10] is Rattus norvegicus. The data set is described as follows: Displacement of [3H]CGP 39653 from NMDA receptor in rat cerebral cortex at 100 uM after 60 mins by liquid scintillation counting. The gist of the method:
as §2

For data set [11], the system named is Mus musculus. Description: Anticonvulsant activity in Albino Swiss CD-1 mouse assessed as protection against maximal electroshock-induced seizures at 100 mg/kg, ip pretreated up to 2 hrs followed by 50 Hz current induction for […] relative to control. It is filed as functional.
Data set [12] deals with Mus musculus. Description: Antiallodynic activity in oxaliplatin-induced Albino Swiss CD-1 mouse model of peripheral neuropathy assessed as elevation in pain sensitivity threshold at 100 mg/kg, ip administered 30 mins prior to oxaliplatin challenge relative to control. Type of data set: functional. A digest of the protocol:
as §1

The target in data set [13] is Voltage-gated inwardly rectifying potassium channel KCNH2 (Homo sapiens, UniProt Q12809). The data set is described as follows: Displacement of [3H]astemizole from human hERG expressed in HEK293 cell membrane at 200 uM after 90 mins by liquid scintillation counting. It is filed as cell membranes. The conditions noted are these: hek293, 1.5 h. The gist of the method: as §2
Chain of Voltage-gated inwardly rectifying potassium channel KCNH2 (Q12809 whole entry): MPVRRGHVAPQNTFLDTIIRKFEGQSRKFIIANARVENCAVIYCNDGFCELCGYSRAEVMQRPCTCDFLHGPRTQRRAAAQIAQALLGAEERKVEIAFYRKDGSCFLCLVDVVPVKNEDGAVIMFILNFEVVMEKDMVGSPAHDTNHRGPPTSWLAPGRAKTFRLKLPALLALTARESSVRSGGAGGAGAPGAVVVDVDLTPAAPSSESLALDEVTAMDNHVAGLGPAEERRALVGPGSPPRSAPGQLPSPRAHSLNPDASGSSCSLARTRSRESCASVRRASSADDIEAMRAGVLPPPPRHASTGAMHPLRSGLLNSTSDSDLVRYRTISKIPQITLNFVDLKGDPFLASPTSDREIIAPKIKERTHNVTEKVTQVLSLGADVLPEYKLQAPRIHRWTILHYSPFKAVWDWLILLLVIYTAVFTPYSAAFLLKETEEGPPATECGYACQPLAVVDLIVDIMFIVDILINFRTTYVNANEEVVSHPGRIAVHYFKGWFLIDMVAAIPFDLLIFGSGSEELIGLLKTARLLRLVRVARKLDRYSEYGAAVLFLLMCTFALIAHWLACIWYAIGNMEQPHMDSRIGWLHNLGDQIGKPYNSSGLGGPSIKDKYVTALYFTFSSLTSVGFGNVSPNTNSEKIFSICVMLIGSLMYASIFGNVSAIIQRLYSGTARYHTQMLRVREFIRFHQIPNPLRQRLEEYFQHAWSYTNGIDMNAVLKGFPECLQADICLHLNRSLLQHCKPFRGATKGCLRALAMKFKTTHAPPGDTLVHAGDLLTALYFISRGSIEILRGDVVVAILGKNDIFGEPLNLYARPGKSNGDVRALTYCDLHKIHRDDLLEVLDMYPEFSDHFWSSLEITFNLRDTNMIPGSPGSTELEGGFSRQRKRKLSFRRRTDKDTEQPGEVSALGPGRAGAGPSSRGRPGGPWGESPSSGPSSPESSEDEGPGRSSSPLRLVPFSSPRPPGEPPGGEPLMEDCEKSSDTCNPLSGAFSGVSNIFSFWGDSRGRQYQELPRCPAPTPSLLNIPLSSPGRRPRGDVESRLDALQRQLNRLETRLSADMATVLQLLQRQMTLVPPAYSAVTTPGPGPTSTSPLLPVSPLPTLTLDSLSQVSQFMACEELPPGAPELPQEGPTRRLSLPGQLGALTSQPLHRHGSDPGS

A short description of data set [14]: Neurotoxicity in ip dosed Albino Swiss CD-1 mouse assessed as induction of motor impairment measured up to 60 secs by chimney test. Type of data set: toxicity, organism-based. The conditions noted are these: in vivo. A digest of the protocol: (§3)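 Acute neurological toxicity after ip dosing (1% Tween 80 suspension) was assessed in the mouse chimney test. TD50 with 95% confidence limits was derived by probit analysis. Protective index is TD50 from the chimney test divided by ED50 from the MES, scPTZ or 6 Hz test.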

The species named for data set [15] is Rattus norvegicus. Description: Displacement of [3H]GABA from GABA transporter in rat cerebral cortex at 100 uM by liquid scintillation spectrometry. A digest of the protocol: as §2
Data set [16] relates to Mus musculus. Description: Anticonvulsant activity in ip dosed Albino Swiss CD-1 mouse assessed as protection against 32 mA current-induced seizure treated up to 2 hrs prior to 6-Hz current induction measured at time to peak effect. Type of data set: functional. Particulars: Swiss CD-1, ip.
Data set [17] deals with Mus musculus. Description: Anticonvulsant activity in Albino Swiss CD-1 mouse assessed as protection against 6 Hz current-induced seizure at 100 mg/kg, ip pretreated up to 2 hrs followed by 6 Hz current induction for 3 secs relative to control. Type of data set: functional.
In data set [18] the test system is Mus musculus. The data set is described as follows: Protection index, ratio of TD50 for neurotoxicity in ip dosed Albino Swiss CD-1 mouse to ED50 for ip dosed Albino Swiss CD-1 mouse model of 6 Hz-induced siezures. The gist of the method: as §3
The nature of data set [19]: Retention time of the compound by LC-MS method.
The subject of data set [20] is Mus musculus. The data set is described as follows: Anticonvulsant activity in Albino Swiss CD-1 mouse assessed as inhibition of pentylenetetrazole-induced seizures at 100 mg/kg, ip administered up to 0.5 hrs prior to PTZ induction measured after 30 mins relative to control. It is filed as functional. Also on record: scale not given: the % may be the effect or the level left.

The test system of data set [21] is Mus musculus. The data set is described as follows: Protection index, ratio of TD50 for neurotoxicity in ip dosed Albino Swiss CD-1 mouse to ED50 for ip dosed pentylenetetrazole induced seizure Albino Swiss CD-1 mouse model. A digest of the protocol: as §3
In data set [22] the test system is Mus musculus. Description: Antiallodynic activity in oxaliplatin-induced Albino Swiss CD-1 mouse model of peripheral neuropathy assessed as elevation in pain sensitivity threshold administered ip 30 mins prior to oxaliplatin challenge. Type of data set: functional, organism-based. A digest of the protocol:
as §1

In data set [23] the target is GABA-A receptor; alpha-1/beta-2/gamma-2 (Homo sapiens) (UniProt P14867+P47870+P18507). The data set is described as follows: Displacement of [3H]muscimol from human GABAalpha1beta2gamma2 receptor expressed in CHO cells at 100 uM after 30 mins by liquid scintillation counting. Type of data set: cell-based. The gist of the method: as §2

Structures are written as SMILES. Calls of active or inactive are those of the source. Where only a bound is given, the exact number is not on record here.

Chain of Cytochrome P450 3A4 (P08684 whole entry): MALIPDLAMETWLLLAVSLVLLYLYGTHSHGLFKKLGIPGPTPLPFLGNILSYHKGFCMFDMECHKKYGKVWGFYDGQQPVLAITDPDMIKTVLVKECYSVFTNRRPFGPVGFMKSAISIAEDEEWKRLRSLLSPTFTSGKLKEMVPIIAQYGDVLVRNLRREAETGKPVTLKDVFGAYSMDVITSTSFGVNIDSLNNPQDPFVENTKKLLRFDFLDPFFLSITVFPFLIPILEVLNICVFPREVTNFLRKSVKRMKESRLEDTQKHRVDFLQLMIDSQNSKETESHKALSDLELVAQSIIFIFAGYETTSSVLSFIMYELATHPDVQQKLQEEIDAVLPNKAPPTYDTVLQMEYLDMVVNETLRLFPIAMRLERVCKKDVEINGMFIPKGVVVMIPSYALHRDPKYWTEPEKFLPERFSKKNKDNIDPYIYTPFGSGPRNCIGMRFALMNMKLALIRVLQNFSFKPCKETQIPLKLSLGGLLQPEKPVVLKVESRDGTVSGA

As to `COCC(C(=O)N1CCN(c2ccc(C(F)(F)F)cc2)CC1)N1C(=O)CCC1=O` (centres undefined), the Activity entry is “Non-Toxic” with Mus musculus [1]; 121% in the data set with Mus musculus [4]; 122% with Mus musculus [6]; “Non-Toxic” with Mus musculus [9]; 75 - 100% with Mus musculus [11]; 149.2% with Mus musculus [12]. The Activity entry is “<=75%” in the data set with Mus musculus [17], 75% with Mus musculus [20] and “Dose-dependent effect” with Mus musculus [22]. Besides, the “inhibition (INH)” value (at Cytochrome P450 3A4; in data set [13]) was “Not Active” throughout. In addition, the 50% effective dose (ED50) with Mus musculus [2] lay in the range of 79.5 to 83.3 mg/kg; with Mus musculus [16] it was 22.4 to 26.9 mg/kg. Further, the inhibition result (in the data set listed under Rattus norvegicus [3]; in the data set filed under Rattus norvegicus [5]; in the data set filed under Rattus norvegicus [10]; in the data set filed under Rattus norvegicus [15]; in [23]) was “inactive” throughout. Moreover, the result in the data set on Mus musculus [7] was inactive. Also, the inhibition in vivo at 100 mg/kg in the data set with Mus musculus [8] turned out to be 59.3%. In addition, the TD50 at 1 min in data set [14] fell in the range of 156 to 199 mg/kg. Moreover, the “Ratio TD50/ED50” value in the data set on Mus musculus [18] was 5.8 - 8.9; in the data set with Mus musculus [21], 1.6. This molecule returned a Retention time in [19] of 6.11 min.
